Reference: ChEMBL document CHEMBL4715736, “Identification of anticancer agents based on the thieno[2,3-b]pyridine and 1H-pyrazole molecular scaffolds” (2016)

How the values were obtained:
Assay type in all cases: functional
BT-549 [1] = experiment: Growth inhibition of human BT-549 cells assessed as cell growth at 1 uM incubated for 48 hrs by sulforhodamine B assay relative to control; conditions: read-out: Activity
SK-MEL-28 = experiment: Growth inhibition of human SK-MEL-28 cells assessed as cell growth at 100 uM incubated for 48 hrs by sulforhodamine B assay relative to control; conditions: read-out: Activity
K562 = experiment: Growth inhibition of human K562 cells assessed as cell growth at 0.1 uM incubated for 48 hrs by sulforhodamine B assay relative to control; conditions: read-out: Activity
ACHN [2] = experiment: Growth inhibition of human ACHN cells incubated for 48 hrs by sulforhodamine B assay
Procedure, shortened: (§1)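 NCI Developmental Therapeutics Program NCI60 panel. Compounds that were active in the 10 µM one-dose screen went on to dose–response testing. Growth at each concentration is expressed relative to untreated control (100%). GI50 (concentration giving 50% of maximal inhibition of proliferation) and TGI (concentration giving total growth inhibition) were derived from the curves.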

Malme-3M = experiment: Growth inhibition of human Malme-3M cells assessed as cell growth at 1 uM incubated for 48 hrs by sulforhodamine B assay relative to control; conditions: read-out: Activity
RXF 393 [3] = experiment: Growth inhibition of human RXF 393 cells incubated for 48 hrs by sulforhodamine B assay; conditions: for CC50: read-out: LC50 (the source's name)
Procedure, shortened: (§2)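 NCI DTP 60-line human tumour panel. Dose-response curves were run only for ligands active in the initial 10 µM screen. GI50 (concentration giving 50% of maximal inhibition of proliferation) and TGI (concentration giving total growth inhibition) were derived from these curves.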

MOLT-4 = experiment: Growth inhibition of human MOLT-4 cells assessed as cell growth at 0.1 uM incubated for 48 hrs by sulforhodamine B assay relative to control; conditions: read-out: Activity
SF-539 = experiment: Growth inhibition of human SF-539 cells assessed as cell growth at 0.1 uM incubated for 48 hrs by sulforhodamine B assay relative to control; conditions: read-out: Activity
RPMI-8226 [4] = experiment: Growth inhibition of human RPMI-8226 cells incubated for 48 hrs by sulforhodamine B assay; procedure, shortened: as §2
OVCAR-4 [5] = experiment: Growth inhibition of human OVCAR-4 cells incubated for 48 hrs by sulforhodamine B assay; conditions: for CC50: read-out: LC50 (the source's name); procedure, shortened: as §2
HOP-92 = experiment: Growth inhibition of human HOP-92 cells assessed as cell growth at 1 uM incubated for 48 hrs by sulforhodamine B assay relative to control; conditions: read-out: Activity
CAKI-1 = experiment: Growth inhibition of human CAKI-1 cells assessed as cell growth at 0.01 uM incubated for 48 hrs by sulforhodamine B assay relative to control; conditions: read-out: Activity; procedure, shortened: as §1
NCI/ADR-RES [6] = experiment: Growth inhibition of human NCI/ADR-RES cells assessed as cell growth at 100 uM incubated for 48 hrs by sulforhodamine B assay relative to control; conditions: read-out: Activity
BT-549 [7] = experiment: Growth inhibition of human BT-549 cells assessed as cell growth at 0.01 uM incubated for 48 hrs by sulforhodamine B assay relative to control; conditions: read-out: Activity
SK-MEL-2 = experiment: Growth inhibition of human SK-MEL-2 cells assessed as cell growth at 100 uM incubated for 48 hrs by sulforhodamine B assay relative to control; conditions: read-out: Activity
RPMI-8226 [8] = experiment: Growth inhibition of human RPMI-8226 cells assessed as cell growth at 100 uM incubated for 48 hrs by sulforhodamine B assay relative to control; conditions: read-out: Activity
UACC-257 = experiment: Growth inhibition of human UACC-257 cells assessed as cell growth at 0.01 uM incubated for 48 hrs by sulforhodamine B assay relative to control; conditions: read-out: Activity
SNB-75 = experiment: Growth inhibition of human SNB-75 cells assessed as cell growth at 0.1 uM incubated for 48 hrs by sulforhodamine B assay relative to control; conditions: read-out: Activity
Hs-578T = experiment: Growth inhibition of human Hs-578T cells assessed as cell growth at 100 uM incubated for 48 hrs by sulforhodamine B assay relative to control; conditions: read-out: Activity
SNB-19 = experiment: Growth inhibition of human SNB-19 cells assessed as cell growth at 0.1 uM incubated for 48 hrs by sulforhodamine B assay relative to control; conditions: read-out: Activity
NCI/ADR-RES [9] = experiment: Growth inhibition of human NCI/ADR-RES cells assessed as cell growth at 0.1 uM incubated for 48 hrs by sulforhodamine B assay relative to control; conditions: read-out: Activity
NCI-H322M = experiment: Growth inhibition of human NCI-H322M cells assessed as cell growth at 0.1 uM incubated for 48 hrs by sulforhodamine B assay relative to control; conditions: read-out: Activity
LOX IMVI = experiment: Growth inhibition of human LOX IMVI cells assessed as cell growth at 0.1 uM incubated for 48 hrs by sulforhodamine B assay relative to control; conditions: read-out: Activity
RXF 393 [10] = experiment: Growth inhibition of human RXF 393 cells assessed as cell growth at 0.01 uM incubated for 48 hrs by sulforhodamine B assay relative to control; conditions: read-out: Activity
SK-MEL-5 = experiment: Growth inhibition of human SK-MEL-5 cells assessed as cell growth at 100 uM incubated for 48 hrs by sulforhodamine B assay relative to control; conditions: read-out: Activity
MDA-MB-435 = experiment: Growth inhibition of human MDA-MB-435 cells assessed as cell growth at 0.01 uM incubated for 48 hrs by sulforhodamine B assay relative to control; conditions: read-out: Activity
NCI-H460 = experiment: Growth inhibition of human NCI-H460 cells assessed as cell growth at 0.1 uM incubated for 48 hrs by sulforhodamine B assay relative to control; conditions: read-out: Activity
DU-145 = experiment: Growth inhibition of human DU-145 cells assessed as cell growth at 0.1 uM incubated for 48 hrs by sulforhodamine B assay relative to control; conditions: read-out: Activity; procedure, shortened: as §1
786-0 = experiment: Growth inhibition of human 786-0 cells assessed as cell growth at 0.1 uM incubated for 48 hrs by sulforhodamine B assay relative to control; conditions: read-out: Activity; procedure, shortened: as §1
OVCAR-4 [11] = experiment: Growth inhibition of human OVCAR-4 cells assessed as cell growth at 1 uM incubated for 48 hrs by sulforhodamine B assay relative to control; conditions: read-out: Activity
COLO 205 = experiment: Growth inhibition of human COLO 205 cells assessed as cell growth at 0.1 uM incubated for 48 hrs by sulforhodamine B assay relative to control; conditions: read-out: Activity; procedure, shortened: as §1
CCRF-CEM [12] = experiment: Growth inhibition of human CCRF-CEM cells assessed as cell growth at 1 uM incubated for 48 hrs by sulforhodamine B assay relative to control; conditions: read-out: Activity; procedure, shortened: as §1
ACHN [13] = experiment: Growth inhibition of human ACHN cells assessed as cell growth at 0.01 uM incubated for 48 hrs by sulforhodamine B assay relative to control; conditions: read-out: Activity
CCRF-CEM [14] = experiment: Growth inhibition of human CCRF-CEM cells incubated for 48 hrs by sulforhodamine B assay; procedure, shortened: as §1
SF-268 = experiment: Growth inhibition of human SF-268 cells assessed as cell growth at 1 uM incubated for 48 hrs by sulforhodamine B assay relative to control; conditions: read-out: Activity
HOP-62 = experiment: Growth inhibition of human HOP-62 cells assessed as cell growth at 0.1 uM incubated for 48 hrs by sulforhodamine B assay relative to control; conditions: read-out: Activity

## Cc1cc(C)c(NC(=O)c2sc3nc4c(cc3c2N)CN(Cc2ccccc2)CC4)c(C)c1
BT-549 [1]
  growth at 1 µM: 81%
SK-MEL-28
  growth at 100 µM: -30%
K562
  growth at 0.1 µM: 105%
ACHN [2]
  GI50: 6.31 µM
  TGI: > 100 µM
ACHN [2]; read-out: LC50 (the source's name)
  CC50: > 100 µM
Malme-3M
  growth at 1 µM: 76%
RXF 393 [3]
  GI50: 2.45 µM
  TGI: 18.5 µM
  CC50: > 100 µM
MOLT-4
  growth at 0.1 µM: 98%
SF-539
  growth at 0.1 µM: 96%
RPMI-8226 [4]
  GI50: 3.18 µM
  LC50: > 100 µM
  TGI: 35.1 µM
OVCAR-4 [5]
  GI50: 6.72 µM
  TGI: > 100 µM
  CC50: > 100 µM
HOP-92
  growth at 1 µM: 49%
CAKI-1
  growth at 0.01 µM: 88%
NCI/ADR-RES [6]
  growth at 100 µM: -11%
BT-549 [7]
  growth at 0.01 µM: 87%
SK-MEL-2
  growth at 100 µM: 6%
RPMI-8226 [8]
  growth at 100 µM: -11%
UACC-257
  growth at 0.01 µM: 94%
SNB-75
  growth at 0.1 µM: 94%
Hs-578T
  growth at 100 µM: -3%
SNB-19
  growth at 0.1 µM: 96%
NCI/ADR-RES [9]
  growth at 0.1 µM: 100%
NCI-H322M
  growth at 0.1 µM: 97%
LOX IMVI
  growth at 0.1 µM: 105%
RXF 393 [10]
  growth at 0.01 µM: 92%
SK-MEL-5
  growth at 100 µM: -49%
MDA-MB-435
  growth at 0.01 µM: 92%
NCI-H460
  growth at 0.1 µM: 103%
DU-145
  growth at 0.1 µM: 101%
786-0
  growth at 0.1 µM: 92%
OVCAR-4 [11]
  growth at 1 µM: 77%
COLO 205
  growth at 0.1 µM: 104%
CCRF-CEM [12]
  growth at 1 µM: 88%
ACHN [13]
  growth at 0.01 µM: 97%
CCRF-CEM [14]
  GI50: 3.16 µM
  LC50: > 100 µM
  TGI: 59.7 µM
SF-268
  growth at 1 µM: 92%

## CN1CCc2nc3sc(C(N)=O)c(N)c3c(-c3cccs3)c2C1
BT-549 [1]
  growth at 1 µM: 92%
SK-MEL-28
  growth at 100 µM: -18%
K562
  growth at 0.1 µM: 97%
Malme-3M
  growth at 1 µM: 131%
RXF 393 [3]
  GI50: 1.11 µM
  TGI: 3.63 µM
  CC50: > 100 µM
MOLT-4
  growth at 0.1 µM: 91%
SF-539
  growth at 0.1 µM: 104%
RPMI-8226 [4]
  GI50: 4.41 µM
  LC50: > 100 µM
  TGI: > 100 µM
OVCAR-4 [5]
  GI50: 7.38 µM
  TGI: > 100 µM
  CC50: > 100 µM
HOP-92
  growth at 1 µM: 104%
CAKI-1
  growth at 0.01 µM: 95%
BT-549 [7]
  growth at 0.01 µM: 114%
SK-MEL-2
  growth at 100 µM: -45%
RPMI-8226 [8]
  growth at 100 µM: 1%
UACC-257
  growth at 0.01 µM: 97%
SNB-75
  growth at 0.1 µM: 95%
Hs-578T
  growth at 100 µM: -13%
SNB-19
  growth at 0.1 µM: 103%
NCI/ADR-RES [9]
  growth at 0.1 µM: 96%
NCI-H322M
  growth at 0.1 µM: 102%
LOX IMVI
  growth at 0.1 µM: 83%
RXF 393 [10]
  growth at 0.01 µM: 97%
SK-MEL-5
  growth at 100 µM: -42%
MDA-MB-435
  growth at 0.01 µM: 95%
NCI-H460
  growth at 0.1 µM: 114%
DU-145
  growth at 0.1 µM: 115%
HOP-62
  growth at 0.1 µM: 104%
786-0
  growth at 0.1 µM: 99%
OVCAR-4 [11]
  growth at 1 µM: 108%
COLO 205
  growth at 0.1 µM: 103%
CCRF-CEM [12]
  growth at 1 µM: 104%
CCRF-CEM [14]
  GI50: 3.77 µM
  LC50: > 100 µM
  TGI: > 100 µM
SF-268
  growth at 1 µM: 107%
